PostGolgi yeast = growth inhibition of a yeast mutant, post-Golgi transport screen | post-Golgi transport phenotypic cell assay | 98,000 compounds, 0.9% hits | inhibition, % at 10 µM;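 note: yeast cells grown in 1536-well plates; yeast grown about 18 h at 30C before absorbance read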
PLAP act = activators of human placental alkaline phosphatase; 96,000 compounds, 1.2% hits; AID 696; purified PLAP enzyme, luminescent substrate read-out; stronger effect = higher value; activation fold at 20 µM; P05187; in the data active = activation fold above about 2
E coli WT exp = blocks growth of wild type E. coli BW25113 | OD600 absorbance | growth inhibition, % at 100 µM | 98,000 compounds, 0.15% hits | AID 710;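 active = growth inhibition above about 50% at one test dose, limit read from the data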;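 note: growth measured after 20 h incubation at 37 °C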
PostGolgi ctrl = growth of the yeast control strain, post-Golgi counter-screen | inhibition, % at 10 µM | efflux-deficient yeast background strain, growth absorbance A615, 16 h | AID 738 | 98,000 compounds, 5% hits
Ecoli tolC = blocks growth of E. coli BW25113 tolC mutant. OD615. growth inhibition, % at 10 µM (by protocol). 65,000 compounds, 2.2% hits. AID 573;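 active = growth inhibition at or above a cutoff equal to the mean over every tested compound plus 3 SD, cut at about 60% in these data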;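 note: growth measured after 20 h incubation at 37 °C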
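Signal: optical density read at 615 nm; Assay system: E. coli ΔtolC::kan strain BW25113; Times: 20 h incubation with compound, 37 °C; Dosing: 10 µM final, single dose.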
HePTP inhibitor = human HePTP phosphatase inhibition; recombinant HePTP phosphatase activity, OD absorbance; inhibition, % at 20 µM; 110,000 compounds, 0.64% hits; in the data active = inhibition above about 50%;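 note: plate controls were vehicle for no effect and reference inhibitor for full effect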
Target sequence (P35236 whole entry, looked up): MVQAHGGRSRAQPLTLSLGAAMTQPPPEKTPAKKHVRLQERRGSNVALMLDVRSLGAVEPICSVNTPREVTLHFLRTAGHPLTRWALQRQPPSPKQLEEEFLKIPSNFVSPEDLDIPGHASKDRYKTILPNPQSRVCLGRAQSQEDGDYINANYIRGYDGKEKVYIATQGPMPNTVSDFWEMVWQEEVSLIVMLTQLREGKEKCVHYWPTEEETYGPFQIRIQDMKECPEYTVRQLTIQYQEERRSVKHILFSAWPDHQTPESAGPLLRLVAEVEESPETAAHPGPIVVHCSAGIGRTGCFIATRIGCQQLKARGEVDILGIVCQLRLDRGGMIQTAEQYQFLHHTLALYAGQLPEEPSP
Active calls of the source: *; . = no result shown. A selection: hits, their analogues and other compounds. The true share with any hit is near 5.4%. Cut-off read from the data, not from the text of the source, unless noted: active = inhibition above about 30%; inactive = the rest.

SMILES	PostGolgi yeast	PLAP act	E coli WT exp	PostGolgi ctrl	Ecoli tolC	HePTP inhibitor
Cc1oc(-c2ccccc2F)nc1CN1CCC(C(=O)NC2CCCCCCC2)CC1	-1.4	2*	2.0	5.2	16.1	3.7
NC(=O)c1csc(-c2ccncc2)n1	-4.1	0.9	0.0	22.6	.	.
Cc1nn(Cc2ccc(Cl)c(Cl)c2)c(C)c1NC(=O)c1cc(-c2ccc3c(c2)OCO3)on1	4.5	0.8	-5.0	22.8	23.1	-21.7
COc1ccccc1-c1nnc2sc(COc3ccc(Cl)cc3Cl)nn12	11.7	1	1.0	40.9*	17.2	-4.9
CC1CCC(n2c(=S)[nH]c3ccccc3c2=O)CC1 (stereo not drawn)	3.0	0.8	-7.0	49.4*	5.8	-10.0
CCCCN(C)S(=O)(=O)c1ccc(C(=O)Nc2nnc(-c3cccs3)o2)cc1	14.6	1	1.0	7.3	100.0*	6.5
O=C(NC(=S)Nc1cccc(Cl)c1N1CCCCC1)c1ccco1	21.6	1.2	-5.0	36.9*	.	.
CCOC(=O)N/N=C(/C)c1ccc([N+](=O)[O-])o1	-3.2	1	51.0*	1.9	.	.
CCOc1ccc(CCn2c(-c3ccco3)nc3ccccc3c2=O)cc1OCC	13.1	1.1	-9.0	20.7	.	.
c1ccc2[nH]c(SCc3ccc(-c4nnco4)cc3)nc2c1	-0.8	2*	10.0	-7.8	6.3	8.5
COC(C(=O)Nc1ccc(S(=O)(=O)N2CCCCC2)cc1)c1ccccc1 (stereo not drawn)	-8.3	2*	-3.0	9.1	.	.
CCOC(=O)COc1ccc2oc(C)c(C(=O)OC(C)C)c2c1	.	.	.	.	.	2.2
O=C(NNC(=S)NC(=O)c1cccnc1)c1ccccc1	-9.1	2.1*	53.0*	-7.0	.	.
O=C(/C=C/c1ccc(/C=C/C(=O)c2cccc(N3C(=O)C=CC3=O)c2)cc1)c1cccc(N2C(=O)C=CC2=O)c1	.	.	.	.	.	9.9
COc1ccc(-c2cc(C(=O)N3CCN(Cc4ccccc4)CC3)no2)cc1OC	-2.3	1.7	-13.0	17.4	28.3	6.3
COc1cc(S(=O)(=O)N2CCN(c3ccccc3)CC2)ccc1Cl	12.4	1	4.0	18.6	10.1	-2.6
COc1ccc2nc(NCCCNC(=O)c3cc(OC)c(OC)c(OC)c3)c(C#N)cc2c1	33.9*	2.4*	7.0	3.0	8.0	8.4
Cc1cc(Cl)c2c(c1)[C@]1(C(=O)N2)[C@@H]2C(=O)N(Cc3ccccc3)C(=O)[C@@H]2[C@@H]2CCCN21	-5.8	1.4	-1.0	17.3	17.1	7.9
COc1cccc(NS(=O)(=O)c2c(C)cc(C)cc2C)c1	-4.3	1.1	6.0	32.0*	22.3	7.9
O=C(NCc1ccccc1)C(c1ccccc1)N(Cc1cccs1)C(=O)c1cnccn1 (stereo not drawn)	-2.8	1.1	-6.0	40.2*	.	.
CC(=O)C1=C(N2CCCCC2)CCC1=O	-0.9	0.8	4.0	31.8*	-20.5	6.0
CN(C)C=NC(=O)c1ccc([N+](=O)[O-])c(CS(=O)(=O)c2ccc(Cl)cc2)c1	8.3	1	3.0	1.2	.	.
CCCCOc1ccc(-c2c(C#N)c(N)nc(SCC(N)=O)c2C#N)cc1	0.8	1.4	1.0	12.9	69.8*	1.4
COc1cc([N+](=O)[O-])ccc1N=S(C)C	.	.	.	.	.	-15.0
COC(=O)c1ccc(COc2ccc(/C=C(\C#N)c3nc4ccccc4[nH]3)cc2OC)o1	5.5	1.3	-10.0	-7.5	.	.
SMILES	PostGolgi yeast	PLAP act	E coli WT exp	PostGolgi ctrl	Ecoli tolC	HePTP inhibitor
COCCCn1c(-c2ccccc2Cl)n[nH]c1=S	-3.6	1.1	6.0	5.6	2.7	-4.5
COCCn1c(C)cc(C(=O)COC(=O)c2c(C)nn(Cc3ccccc3)c2C)c1C	-2.2	1.3	-16.0	0.1	43.5	-15.6
CCCCCn1c(N)c(-c2nc3ccccc3s2)c2c([N+](=O)[O-])nn(CC)c(=O)c21	-4.6	1.4	-9.0	7.5	.	.
Cc1ccccc1COc1ccc(/C(O)=C2/C(=O)C(=O)N(CCCn3ccnc3)C2c2ccco2)cc1 (stereo not drawn)	.	2.6*	.	.	5.6	4.8
CCOC(=O)C1CCN(Cc2ccc(F)cc2)CC1	.	.	.	.	-5.7	5.7
Cc1cc([N+](=O)[O-])ccc1NC(=S)NC(=O)Cc1ccccc1	-8.0	1	-7.0	30.1*	.	.
O=C1c2[nH]nc(-c3ccccc3O)c2C(c2cccc(Cl)c2)N1Cc1ccco1 (stereo not drawn)	-7.0	1.2	-3.0	25.7	100.0*	4.8
O=S(=O)(NC1CCCCC1)c1ccc(Br)cc1	-4.2	0.9	-4.0	32.0*	16.1	2.3
CCCN(c1nc(C)cc(OC)n1)S(=O)(=O)c1ccccc1	-4.7	1	1.0	24.0	16.9	8.4
Clc1ccc(CN2CCN(c3ncnc4scc(-c5cccs5)c34)CC2)cc1	6.8	1.8	-12.0	58.0*	.	.
COCCn1c(C)cc(C(=O)CSc2ccc3ccccc3n2)c1C	-0.3	1.4	-19.0	31.4*	.	.
O=c1c2ccccc2nnn1CSc1nnc(-c2cccc(S(=O)(=O)N3CCCCC3)c2)o1	-2.3	1.3	-11.0	12.3	1.8	6.1
Cc1cc(NC(=O)CSc2nnc(-c3ccco3)n2Cc2ccco2)no1	0.3	0.8	2.0	7.9	-6.9	5.8
N#CC1=C(S)N=C(N)C(c2nc(-c3ccccc3)cs2)C12CCCCC2 (stereo not drawn)	2.2	2.2*	-8.0	14.2	.	.
Cc1ccc(-c2nnc(CSc3nnc(COc4ccccc4)n3-c3ccc(C)cc3)o2)cc1	6.1	1.8	-19.0	33.7*	29.8	2.0
CCOC(=O)Cc1c(C)c2ccc(N(CC)CC)cc2oc1=O	45.6*	1.4	-2.0	0.8	17.2	3.5
CCn1cc(C(=O)NCCCN(C)C)c(=O)c2cc(F)c(N3CCN(C)CC3)cc21	4.2	1.5	100.0*	19.6	22.9	2.5
O=C(Nc1cccc2ccccc12)c1cc(-c2ccco2)nc2ccccc12	.	.	.	.	.	102.0*
Cc1ccc(C(C)C)c(Oc2nnnn2-c2ccccc2)c1	0.5	0.9	8.0	20.8	92.2*	-11.7
Cc1cc(C)c2c(c1)c(C)cc1nnc(SCC(=O)c3cccs3)n12	12.3	1	4.0	6.7	.	.
Oc1ccc(Br)cc1/C=N\N1CCN(c2ccccc2)CC1	.	.	.	.	.	1.5
Cc1ncc(S(=O)(=O)c2ccccc2)c(-c2ccc(Cl)cc2Cl)n1	10.3	1.2	-5.0	14.6	.	.
Cc1cc(C)nc(Nc2ncc(O)n2-c2ccc(C)c(C)c2)n1	6.7	2.6*	8.0	-1.0	.	.
CNc1oc(-c2ccc(Cl)cc2)nc1P(=O)(c1ccccc1)c1ccccc1	6.6	1.3	-18.0	32.1*	.	.
Cc1ccc(-c2noc(CSc3nnnn3C3CCCCC3)n2)cc1	-6.8	1	2.0	39.6*	72.6*	-5.4
CCOc1ccc(C(=O)N2CCCN(C(=O)c3ccc(OCC)cc3)CC2)cc1	-8.2	1.6	-4.0	-0.7	-9.5	3.4
CCCCOC(=O)CSc1nc(N)c(C#N)c(-c2ccc(OCC)cc2)c1C#N	-9.8	0.8	-3.0	2.2	-9.2	9.7
COc1ccc(CNC(=O)c2cnc3n(c2=O)CCS3)cc1	3.8	0.9	5.0	18.3	-6.2	16.0

High-throughput results as filed in PubChem BioAssay.
